Reference: ChEMBL document CHEMBL5303300, “EUbOPEN Chemogenomics Library - Multiplex” (2023)
Where “and” joins values, the source holds several entries; their conditions need not be identical. Equal values may be shown once.

Test system: HEK-293T
Assay: Multiplex assay against HEK293T
Type: toxicity, cell-based
Settings: human, number of replicates 2
Procedure, shortened: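 Tubulin, mitochondrial-mass and membrane-permeability phenotypes are per cents of healthy-nucleus cells. Cells were gated by CellPathfinder machine learning into Hoechst high-intensity objects or normal cells, normal cells into healthy, pyknosed or fragmented nuclei, and pyknosed cells into mitotic or apoptotic. Before that, live cells stained at seeding with Hoechst33342, BioTracker Green Microtubule Cytoskeleton Dye, MitoTracker Red and Annexin V Alexa Fluor 680 were imaged on a CQ1 microscope at 37°C and 5% CO2 after compound addition.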

[1] = 12 h, 1 µM, compound concentration 1 uM
[2] = 12 h, 10 µM, compound concentration 10 uM
[3] = 24 h, 1 µM, compound concentration 1 uM
[4] = 24 h, 10 µM, compound concentration 10 uM
[5] = 48 h, 1 µM, compound concentration 1 uM
[6] = 48 h, 10 µM, compound concentration 10 uM

CC(C)(C)c1cnc(CSc2cnc(NC(=O)C3CCNCC3)s2)o1 [BMS-387032]
Population Apoptotic (%) [1]: 64% and 60%
Population Fragmented Nuclei (%) [1]: 3%
Population Healthy Nuclei (%) [1]: 69% and 77%
Population Hoechst High Intensity Objects (%) [1]: 17% and 10%
Population Membrane Permeable-Phenotype (%) [1]: 6% and 0%
Population Mitochondria Different-Phenotype (%) [1]: 54%
Population Mitotic Cells (%) [1]: 35% and 40%
Population Normal (%) [1]: 82% and 89%
Population Pyknosed Nuclei (%) [1]: 26% and 18%
Population Tubulin-Different-Phenotype (%) [1]: 75% and 77%
Population Apoptotic (%) [2]: 87% and 73%
Population Fragmented Nuclei (%) [2]: 6% and 3%
Population Healthy Nuclei (%) [2]: 77% and 90%
Population Hoechst High Intensity Objects (%) [2]: 18% and 15%
Population Membrane Permeable-Phenotype (%) [2]: 3% and 1%
Population Mitochondria Different-Phenotype (%) [2]: 66% and 67%
Population Mitotic Cells (%) [2]: 12% and 26%
Population Normal (%) [2]: 81% and 84%
Population Tubulin-Different-Phenotype (%) [2]: 84% and 85%
Population Apoptotic (%) [3]: 73% and 69%
Population Fragmented Nuclei (%) [3]: 6% and 5%
Population Healthy Nuclei (%) [3]: 70% and 72%
Population Hoechst High Intensity Objects (%) [3]: 22% and 14%
Population Membrane Permeable-Phenotype (%) [3]: 3% and 0%
Population Mitochondria Different-Phenotype (%) [3]: 58% and 61%
Population Mitotic Cells (%) [3]: 26% and 30%
Population Normal (%) [3]: 77% and 85%
Population Pyknosed Nuclei (%) [3]: 23% and 21%
Population Tubulin-Different-Phenotype (%) [3]: 69% and 71%
Population Apoptotic (%) [4]: 87% and 75%
Population Fragmented Nuclei (%) [4]: 9% and 5%
Population Healthy Nuclei (%) [4]: 73% and 85%
Population Hoechst High Intensity Objects (%) [4]: 19% and 17%
Population Membrane Permeable-Phenotype (%) [4]: 0%
Population Mitochondria Different-Phenotype (%) [4]: 80% and 78%
Population Mitotic Cells (%) [4]: 12% and 25%
Population Normal (%) [4]: 80% and 82%
Population Pyknosed Nuclei (%) [4]: 16% and 9%
Population Tubulin-Different-Phenotype (%) [4]: 84% and 89%
Population Apoptotic (%) [5]: 77% and 81%
Population Fragmented Nuclei (%) [5]: 7% and 4%
Population Healthy Nuclei (%) [5]: 71% and 77%
Population Hoechst High Intensity Objects (%) [5]: 21% and 16%
Population Membrane Permeable-Phenotype (%) [5]: 1% and 0%
Population Mitochondria Different-Phenotype (%) [5]: 62% and 68%
Population Mitotic Cells (%) [5]: 22% and 18%
Population Normal (%) [5]: 78% and 83%
Population Pyknosed Nuclei (%) [5]: 21% and 18%
Population Tubulin-Different-Phenotype (%) [5]: 64% and 65%
Population Apoptotic (%) [6]: 92% and 93%
Population Fragmented Nuclei (%) [6]: 9% and 5%
Population Healthy Nuclei (%) [6]: 71% and 86%
Population Hoechst High Intensity Objects (%) [6]: 23% and 19%
Population Membrane Permeable-Phenotype (%) [6]: 2%
Population Mitochondria Different-Phenotype (%) [6]: 83% and 86%
Population Mitotic Cells (%) [6]: 7% and 6%
Population Normal (%) [6]: 76% and 80%
Population Pyknosed Nuclei (%) [6]: 18% and 8%
Population Tubulin-Different-Phenotype (%) [6]: 85% and 89%
